Compound activity: PubChem BioAssay, several laboratories
A selection: hits, their analogues and other compounds. The true share with any hit is near 5.9%.
Phagocytosis inh: macrophage phagocytosis inhibition; J774A.1 macrophage IgG-bead phagocytosis, imaging; inhibition, % at 5 µM; actives 0.07% (n = 110,000);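 active = inhibition above the mean of the plate negative controls plus 5 SD, cut at about 13% in these data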;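 note: phagocytic index as fraction of beads internalized from green versus red external bead signal; plate controls were DMSO negative control for no effect and cytochalasin-D positive control for full effect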
hDAT+cocaine: human DAT dopamine uptake with cocaine, either direction | LLC-PK1 hDAT cells, [14C]-dopamine uptake with cocaine IC80; actives deviate in either direction | AID 449768 | actives 1.3% (n = 110,000) | B-score at 10 µM | Q01959;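 active = Z score or B-score, a plate-position-corrected score, falls beyond the plate's 99.7% confidence bounds, in either direction; inactive = both scores lie inside the 99.7% bounds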;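 note: scored against the spread of the other compound wells on the same plate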
Measles CPE: protection of cells from measles virus; AID 841; actives 1.5% (n = 140,000); Measles virus-infected cells, CPE protection, absorbance; protection (pct of control), % at 4 µM; in the data active = protection mostly above about 24%, no sharp cut-off; inactive = mostly below about 26%
Rev-RRE block: disrupts HIV-1 Rev binding to RRE RNA. inhibition, % at 8 µM. Rev peptide-RRE RNA binding, FRET. actives 0.79% (n = 97,000). P05866;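 active = inhibition above the screen-wide mean plus 3 SD, cut at about 35% in these data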;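 note: 0% = median DMSO wells and 100% = median Neomycin B control wells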
Target sequence (P05866 whole entry, looked up): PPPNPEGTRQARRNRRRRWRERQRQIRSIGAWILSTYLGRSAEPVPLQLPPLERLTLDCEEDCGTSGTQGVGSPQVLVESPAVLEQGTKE
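Assay system: Labelled RRE RNA duplex and labelled Rev peptide | Times: 5 min preincubation and 15 min binding, 25 °C | Detection: FRET, ex 480 nm, em 540 and 671 nm | Evaluation: % inhibition of FRET ratio versus controls | Benchmarks: DMSO wells as 0% and neomycin B wells as 100% inhibition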
PTK2B oligo ant: blocks oligomerization of human Pyk2 in cells; Q14289; Q293 cells, Pyk2 FERM NanoBiT luminescence; active compounds read low; z-score (the deposit names both 25 µM and 10 µM); actives 0.83% (n = 99,000); AID 1347419;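 active = Z-score of -3 or lower, scaled per plate to the spread of control and sample wells; inactive = z-score above -3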;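 note: negative z-score means lost luminescence so less FERM oligomerization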
Cav3 T inh: blocks human Cav3.2 T-type calcium channel; actives 4% (n = 100,000); Cav3.2-expressing cells, Fluo-4 calcium fluorescence FDSS; active compounds read low; B-score at 10 µM;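 active = single-dose well whose peak fluorescence ratio is a statistical outlier from its plate by either plate-standardised score or position-corrected B-score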
Active calls of the source: *; x = no result given; [ ] = dose if it differs, or a comment.

SMILES	Phagocytosis inh	hDAT+cocaine	Measles CPE	Rev-RRE block	PTK2B oligo ant	Cav3 T inh
COc1ccc(C)cc1NC(=O)CN(Cc1nnc(-c2ccc(Cl)cc2)o1)C1CCCC1	-4	0.89	9	-2	-1.5	-4.2*
Cc1noc(C)c1C(=O)NCc1cccs1	x	-0.95	44*	9	0.05	0.45
CCCCCC(=O)NC(=S)Nc1ccc(N2CCOCC2)cc1	-4	x	17	x	x	x
COC(=O)c1c(NC(=O)CCc2ccc(C)o2)sc(C)c1C	3	-0.94	2	4	0.26	-0.42
COc1cc(OC)c2c3c(c(C4CCCCC4)nc2c1)CCC3	x	-0.79	x	x	x	0.44
Cc1cc(C)cc(NC(N)=S)c1	-4	x	10	x	x	x
O=C1[C@H]2CCCC[C@H]2C(=O)N1CCCCN1CCN(c2nsc3ccccc23)CC1	x	-0.8	x	x	x	x
CCCCc1ccc(NS(=O)(=O)c2cccs2)cc1	1	1.7	34	17	-1.8	-5*
CS(=O)(=O)N1CCN(C(=O)c2cc(-c3cccs3)nc3ccccc23)CC1	0	-3*	5	3	0.86	-0.034
CN(C)S(=O)(=O)c1ccc(N2CCCC2)c(C(=O)NC(c2ccccc2)c2ccccc2)c1	0	-0.22	11	0	0.01	-4.3*
Cc1ccc(C(=O)Nc2cccc(C(=O)N3CCOCC3)c2)cc1	1	0.63	11	2	-0.01	0.45
O=C1CN(C(=O)COC(=O)c2ccccc2NCc2ccco2)c2ccccc2N1	x	-1.6	9	9	-0.04	-3.8*
CCOc1cc(N(CC)CC)ccc1/C=C(/C#N)c1nc2ccccc2[nH]1	x	x	26	132*[fluorescence artefact?]	-3.1*	x
Cc1cc(C)nc(N2CCC(C(=O)Nc3cccc(C(F)(F)F)c3)CC2)n1	-2	0.28	4	25	-1.3	-4.2*
CCOC(=O)C1=NN(c2cccc(C)c2)C2(S1)SC(C(C)=O)=C(C)N2c1ccccc1 (stereo not given)	0	-0.81	21	4	1.2	-3.5*
CCc1cccc(CC)c1NC(=O)COC(=O)CCc1cc(OC)c(OC)c(OC)c1	-11	x	14	x	x	x
O=C(Nn1c(C2CCCCC2)nc2ccccc2c1=O)c1ccc([N+](=O)[O-])cc1Cl	0	x	7	x	x	x
O=C(Nc1cccn(Cc2c(Cl)cccc2Cl)c1=O)c1c(Cl)cccc1Cl	x	0.73	16	7	-1.3	-6.5*
CCOC(=O)CC(C)(C)/C(C)=N/Nc1ccc([N+](=O)[O-])cc1[N+](=O)[O-]	-1	x	6	x	x	x
CC1CCCCN1S(=O)(=O)c1ccc2c(c1)oc(=O)n2CC(=O)O (stereo not given)	-4	-2.3*	7	-2	0.24	x
COc1cc(C2N(c3ccccn3)C(=O)C3CCCN32)cc(OC)c1OC (stereo not given)	-1	-7.9*	12	1	0.71	0.27
CCC(=O)n1nc(-c2ccc(OC)cc2)nc1N	x	-9.5*	21	0	0.49	0.33
O=C1C(=O)c2ccc(-c3ccccc3)cc2-c2ccccc21	x	0.022	2	7	-4.8*	0.054
Cc1nc(Nc2ccc(F)cc2)[nH]c(=O)c1CCC(C)C	x	-0.89	20	31	-0.08	-5.6*
O=C(O)/C=C/C(=O)Nc1ccccc1-c1ccccc1	x	0.59	7	6	-0.05	0.13
CCn1c(=O)c(C(=O)Nc2nc3ccccc3[nH]2)c(O)c2ccccc21	-2	-0.12	11	15	-1.3	0.03
O=C(CN1CCCN(S(=O)(=O)c2ccc(Br)cc2)CC1)Nc1ccc2cn[nH]c2c1	x	0.38	x	11	x	-0.077
Cc1noc(C)c1COC(=O)COc1ccc2c(C)cc(=O)oc2c1	1	-0.055	39*	2	0.51	0.6
CN(C)N1C(=O)CC(NNC(=O)c2ccncc2)C1=O (stereo not given)	-3	x	5	x	x	x
CC(C)(C)c1ccc(CSc2nnc(-c3ccccn3)n2Cc2ccco2)cc1	2	x	12	6	-2.4	x
